In ChEMBL document CHEMBL1125403, “Hybrid cholecystokinin-A antagonists based on molecular modeling of lorglumide and L-364,718” (J Med Chem, 1992):

Columns and labels:
Type in all cases: cell membranes, Membrane
[1] = target: T1, Cholecystokinin receptor type A (Rattus norvegicus, UniProt P30551); assay: Inhibition of [3H]L-364718 binding to cholecystokinin type A receptor in rat pancreas membranes
T1 sequence (P30551 whole entry): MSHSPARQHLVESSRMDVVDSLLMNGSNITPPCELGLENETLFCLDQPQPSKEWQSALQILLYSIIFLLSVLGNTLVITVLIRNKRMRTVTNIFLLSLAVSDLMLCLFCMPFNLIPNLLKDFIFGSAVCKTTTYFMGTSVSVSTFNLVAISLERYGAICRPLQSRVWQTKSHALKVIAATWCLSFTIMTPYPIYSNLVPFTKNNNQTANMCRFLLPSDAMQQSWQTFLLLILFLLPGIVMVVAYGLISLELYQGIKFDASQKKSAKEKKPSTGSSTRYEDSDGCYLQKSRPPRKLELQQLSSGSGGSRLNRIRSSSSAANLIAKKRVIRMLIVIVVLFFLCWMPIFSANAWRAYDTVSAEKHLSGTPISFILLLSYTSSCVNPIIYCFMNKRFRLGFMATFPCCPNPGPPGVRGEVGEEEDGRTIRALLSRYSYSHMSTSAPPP
Outline: (§1)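 Male Wistar rat pancreas membranes, homogenized in 10 mM Hepes pH 7.4/5 mM MgCl2/130 mM NaCl, stored at -80 °C. GF/B filtration, scintillation counting. Nonspecific binding with 10 μM lorglumide. IC50 from pseudo-Hill plots, Ki by Cheng-Prusoff. Mean ± SEM of three experiments.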

[2] = target: T1, Cholecystokinin receptor type A; assay: Compound was evaluated for its ability to inhibit [3H]L-364718 binding Cholecystokinin type A receptor in rat pancreas membranes
Outline: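 Male Wistar rat pancreas membranes, homogenized in 10 mM Hepes pH 7.4/5 mM MgCl2/130 mM NaCl, stored at -80 °C. […] GF/B filtration, scintillation counting. Nonspecific binding with 10 μM lorglumide. IC50 from pseudo-Hill plots, Ki by Cheng-Prusoff. Mean ± SEM of three experiments.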

[3] = target: T1, Cholecystokinin receptor type A; assay: Displacement of [3H]L-364718 from Cholecystokinin type A receptor of rat pancreatic membranes; outline: as §1

| Compound | Ki [1] [nM] | Ki [3] [nM] | further results |
| --- | --- | --- | --- |
| Cc1cccc(NC(=O)NCC=C(c2ccccc2)c2ccccc2)c1 | 800 |  |  |
| O=C(NCCC=C(c1ccccc1)c1ccccc1)c1cc2ccccc2[nH]1 |  |  | Ki [2]: > 2000 nM |
| O=C(NCC=C(c1ccccc1)c1ccccc1)c1ccc(Cl)cc1 | > 2000 |  |  |
| O=C(NCC=C(c1ccccc1)c1ccccc1)c1cc2cccc3c2n1CCC3 |  | > 2000 |  |
| O=C(NCC=C(c1ccccc1)c1ccccc1)c1cnc2ccccc2c1 |  | > 2000 |  |
| O=C(NCC=C(c1ccccc1)c1ccccc1)c1ccc2ccccc2n1 |  | 470 |  |
| O=C(NCC=C(c1ccccc1)c1ccccc1)c1cc2ccccc2[nH]1 |  | 340 |  |
| COc1ccc(C(=CCNC(=O)c2cc3ccccc3[nH]2)c2ccc(OC)cc2)cc1 |  | > 4000 |  |
| CCCCCC(=CCNC(=O)Nc1ccc(Cl)cc1)CCCCC |  | 200 |  |
| O=C(NCC=C(c1ccccc1)c1ccccc1)c1ccc(Cl)c(Cl)c1 | 400 |  |  |
| O=C(NCCC=C(c1ccccc1)c1ccccc1)Nc1ccc(Cl)cc1 |  | 400 |  |
| O=C(NCC=C(c1ccccc1)c1ccccc1)Nc1ccc(Cl)cc1 | 90 |  |  |
| O=C(NCC=C1c2ccccc2CCc2ccccc21)Nc1ccc(Cl)cc1 | > 4000 |  |  |
| O=C(NCC=C(c1ccccc1)c1ccccc1)c1ccnc2ccccc12 |  | > 2000 |  |
| O=C(NCC=C(c1ccccc1)c1ccccc1)c1cccc2ccccc12 | 1000 |  |  |
| O=C(NC/C=C/c1ccccc1)Nc1ccc(Cl)cc1 |  | > 4000 |  |
| CCCCCN(CCCCC)C(=O)[C@@H](CCC(=O)O)NC(=O)c1ccc(Cl)c(Cl)c1 | 49 |  |  |
| O=C(NCC=C(c1ccccc1)c1ccccc1)c1ccc2ccccc2c1 | 450 |  |  |
